Most compounds without a hit are left out; they make up all but 4% or so of the library.
SENP1 FRET inh: human SENP1 catalytic domain inhibitors, primary screen, biochemical, FRET, uHTS; Sentrin-specific protease 1 (Homo sapiens), Q9P0U3; recombinant SENP1 catalytic domain, CyPet-SUMO1-YPet FRET cleavage; inhibition, % at 10 µM; 0.21% of 360,000 active; AID 624204, 2012;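 active = inhibition at least 30% at 10 µM, raw YFP signal under a set limit, fluorescence ratio 0.5 to 1.5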;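 also: 0% = enzyme with DMSO and 100% = no enzyme wells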
Target sequence (Q9P0U3 419-644 limits assumed): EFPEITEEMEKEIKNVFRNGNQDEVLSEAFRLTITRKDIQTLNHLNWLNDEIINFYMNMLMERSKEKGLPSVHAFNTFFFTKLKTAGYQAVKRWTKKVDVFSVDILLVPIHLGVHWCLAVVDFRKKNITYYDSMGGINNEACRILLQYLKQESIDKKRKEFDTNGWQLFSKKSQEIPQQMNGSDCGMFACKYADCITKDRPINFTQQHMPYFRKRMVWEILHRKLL
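system = hSENP1 catalytic domain, recombinant | reagent = SFCypet-SUMO1-SFYpet substrate at 25 nM | doses = one dose per compound, 10 µM, 0.5% DMSO | incubation = enzyme reaction for 50 min at room temperature, dark | measured by = FRET, CFP and YFP emission | controls = no-enzyme low, enzyme-DMSO high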
GRIN3A LBD mod: binders of NR3A ligand-binding domain, primary screen, biophysical, differential scanning fluorimetry, uHTS | Glutamate receptor ionotropic, NMDA 3A (GRIN3A) ligand-binding domain | NR3A LBD differential scanning fluorimetry, Tm shift; 0% = protein alone, 100% = glycine-bound protein | Tm shift relative to glycine control, % at 25 µM | 2.5% of 340,000 active | AID 1259313, 2017;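 active = melting temperature shift of at least 10% of the positive control shift, at one fixed dose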
Arr AP2 block: inhibitors of beta-arrestin/AP2 binding, primary screen, biochemical, GPCR trafficking, flow cytometry | beta-arrestin 1 C-terminal peptide binding to AP2 beta2-adaptin appendage (human) | FITC-arrestin peptide / GST-AP2 beads; AP2 beta2 appendage carries R879A mutation | inhibition, % at 10 µM | 0.31% of 340,000 active;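 active = inhibition above a set limit, near 3 SD of compounds lacking own fluorescence, cut at about 54% in these data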;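 also: plate controls were DMSO wells for no effect and 5 µM unlabelled arrestin peptide for full effect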
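Material – GST-tagged AP2 beta2-adaptin appendage (R879A) on 4 µm glutathione beads · Probe or stimulus – fluorescein-tagged arrestin peptide at 50 nM final · Timing – 12 min plus 1 h, RT · Detection – bead flow cytometry, FITC channel · Read-out basis – inhibition as reduced fluorescein signal on beads, percent · Medium – PBS plus Tween 20 (0.05%) and BSA (0.1%)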
iPSC survival up: enhancers of single-cell hiPSC survival, primary screen, ATPlite luminescence; 100% = ROCK inhibitor wells, 0% = DMSO; survival enhancement, % at 20 µM; 0.044% of 360,000 active; AID 602274, 2012; in the data active = survival enhancement above about 18%;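 also: cells exposed to compounds for 16 hours before the ATP read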
Cardio protect: cardioprotection against H2O2-induced cell death, primary screen, uHTS, H9c2 cells, ATPLite luminescence | H9c2 cardiomyocytes, H2O2 injury protection, 2 h | protection from H2O2 cell death, % at 20 µM | 0.63% of 360,000 active | AID 588492, 2011;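 active = compounds giving at least 50% protection of heart cells from peroxide-induced death in the single-dose screen, raw or plate-pattern-corrected value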;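 also: 0% = DMSO wells with peroxide and 100% = DMSO wells without peroxide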
FAS-TE inh: FAS thioesterase domain inhibitors, primary screen, biochemical, fluorescence intensity, uHTS; recombinant FAS-TE, OMFH fluorogenic substrate, fluorescence endpoint; 0.67% of 360,000 active; inhibition, % at 15 µM; Fatty acid synthase (Homo sapiens), P49327;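 active = compounds whose normalised, plate-corrected inhibition of enzyme fluorescence in the single-dose primary screen is 50% or more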;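 also: 0% = DMSO with enzyme and 100% = substrate without enzyme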
* = called active by the depositor.

Screening Cc1cc2ncn(/N=C/c3cccnc3)c2cc1C returned SENP1 FRET inh 1.1, GRIN3A LBD mod -2.8, Arr AP2 block -6.7, iPSC survival up 1.4, Cardio protect 12.4 and FAS-TE inh 3.2.
Screening COC(=O)Cc1ccc(OC2(C)CCN(Cc3ccccc3)C2)cc1 (centres undefined) returned SENP1 FRET inh -1.0, iPSC survival up -0.2, Cardio protect 2.0 and FAS-TE inh -9.3.
Screening OC[C@H]1O[C@@H](c2nc(-c3ccc4[nH]ccc4c3)no2)[C@H](O)[C@@H](O)[C@H]1O returned SENP1 FRET inh -1.5, iPSC survival up -3.0, Cardio protect -0.6 and FAS-TE inh -3.2.
`COC(=O)N/N=C/c1c[nH]c2ccccc12` gave SENP1 FRET inh 0.2, GRIN3A LBD mod -14.2, Arr AP2 block 18.5, iPSC survival up 2.8, Cardio protect 1.3 and FAS-TE inh -14.8.
Screening N#C/C(=C/c1ccc(Br)s1)C(=O)NCCc1c[nH]c2ccccc12 returned SENP1 FRET inh -5.4, GRIN3A LBD mod 23.4*, Arr AP2 block -4.8, iPSC survival up 0.2, Cardio protect -8.3 and FAS-TE inh 29.9.
`COc1cc(NS(=O)(=O)c2ccc(NC(=O)c3ccc(F)cc3)cc2)ncn1` gave SENP1 FRET inh 2.5, GRIN3A LBD mod 12.6*, Arr AP2 block -2.2, iPSC survival up 0.4, Cardio protect 3.5 and FAS-TE inh -4.8.
`COc1ccc(Nc2nc(C(=O)N3CCc4cc(OC)c(OC)cc4C3)cs2)cc1` gave SENP1 FRET inh 0.1, GRIN3A LBD mod 0.5, Arr AP2 block 26.2, iPSC survival up -0.2, Cardio protect 73.8* and FAS-TE inh 3.5.
Screening COc1cc(C(=O)NNC(=O)C2CC2)cc(OC)c1OC returned SENP1 FRET inh 3.3, GRIN3A LBD mod 14.5*, Arr AP2 block -3.6, iPSC survival up 0.8, Cardio protect 1.8 and FAS-TE inh -6.6.
For Cc1ccc(C(=O)Nc2ccc(S(=O)(=O)N3CCCC3)cc2)s1 the results were SENP1 FRET inh -1.0, GRIN3A LBD mod 23.6*, Arr AP2 block 10.2, iPSC survival up 0.4, Cardio protect -5.2 and FAS-TE inh 5.1.
Cc1cccc(NCc2ccc(O)c3ncccc23)c1 was read as SENP1 FRET inh -0.2, GRIN3A LBD mod -8.6, Arr AP2 block 26.7, iPSC survival up -0.9, Cardio protect 58.2* and FAS-TE inh -1.8.
For Cn1c(=O)c2[nH]c(C=Cc3ccc4c(c3)OCO4)nc2n(C)c1=O the results were SENP1 FRET inh -39.3, GRIN3A LBD mod -2.8, Arr AP2 block 4.6, iPSC survival up -3.1, Cardio protect 5.1 and FAS-TE inh -1.4.
Screening Cc1cc(F)ccc1C(O)c1ncc(-c2cccc(F)c2)[nH]1 (centres undefined) returned SENP1 FRET inh 0.2, iPSC survival up -1.9, Cardio protect -2.0 and FAS-TE inh 0.1.
COc1ccc(CNC(=O)Nc2nnc([C@@H]3C[C@H](O)[C@@H](CO)O3)s2)cc1 was read as SENP1 FRET inh -0.1, iPSC survival up -2.2, Cardio protect 10.6 and FAS-TE inh -13.7.
`COc1ccc(Oc2nc(C(F)(F)F)nc3ccccc23)cc1` gave SENP1 FRET inh 4.9, GRIN3A LBD mod 22.8*, Arr AP2 block -1.7, iPSC survival up 0.0, Cardio protect -18.1 and FAS-TE inh 11.2.
CC(C)CC(=O)Nc1ccc(C(=O)COC(=O)Cc2n[nH]c(=O)c3ccccc23)cc1 was read as SENP1 FRET inh -3.8, GRIN3A LBD mod 0.3, Arr AP2 block 13.8, iPSC survival up 4.2, Cardio protect 71.9* and FAS-TE inh 0.8.
Screening N#CCCN(Cc1cccnc1)S(=O)(=O)c1ccc2ccccc2c1 returned SENP1 FRET inh 2.4, GRIN3A LBD mod 2.8, Arr AP2 block -15.5, iPSC survival up -0.2, Cardio protect 1.5 and FAS-TE inh 2.3.
For CCOc1cc(/C=C2/SC(=S)NC2=O)ccc1OC(=O)c1ccco1 the results were SENP1 FRET inh 74.8*, GRIN3A LBD mod -1.8, Arr AP2 block 15.9, iPSC survival up 0.2, Cardio protect -17.8 and FAS-TE inh -1.9.
For Nc1ccc(C(=O)N/N=C/c2c[nH]c3ccccc23)cc1 the results were SENP1 FRET inh -2.7, GRIN3A LBD mod 21.5*, Arr AP2 block 2.2, iPSC survival up 0.2, Cardio protect -6.2 and FAS-TE inh -4.0.
`CC(=O)Nc1cc2c(cc1C(C)=O)OCCO2` gave SENP1 FRET inh 1.6, GRIN3A LBD mod 12.5*, Arr AP2 block 0.2, iPSC survival up -1.1, Cardio protect 10.1 and FAS-TE inh -1.8.
For COc1cc(/C=C2\CC/C(=C\c3cc(OC)c(O)c(OC)c3)C2=O)cc(OC)c1O the results were SENP1 FRET inh -24.2, GRIN3A LBD mod -16.8, iPSC survival up -2.3, Cardio protect 65.2* and FAS-TE inh -17.9.
O=C(c1cncc(Br)c1)N1CCc2ccccc2C1 was read as SENP1 FRET inh 2.1, GRIN3A LBD mod 14.6*, Arr AP2 block 0.7, iPSC survival up -0.1, Cardio protect -2.3 and FAS-TE inh -8.3.
For CN(CC(=O)Nc1ccc(Cl)c(C(F)(F)F)c1)C(=O)c1cc(-c2ccncc2)nc2ccccc12 the results were SENP1 FRET inh 0.1, GRIN3A LBD mod 21.3*, Arr AP2 block 5.4, iPSC survival up -0.5, Cardio protect 10.3 and FAS-TE inh 38.7.

Screening results as filed in PubChem BioAssay.
